Legend:
Format in all cases: functional, cell-based
SNU-423 = assay: Antiproliferative activity against human SNU-423 cells after 10 days; settings: SNU-423, 240 h
A 172 = assay: Antiproliferative activity against human A-172 cells after 10 days; settings: A 172, 240 h
In short: (§1)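 Tested as part of a 240-line cancer cell panel (Eurofins Oncopanel); all lines were mycoplasma-negative and STR-verified. Cells were exposed to a compound concentration series in 2D culture for 10 days. The highest concentration was 10 μM or 25 μM, depending on the inhibitor. Antiproliferative IC50 was derived from the mean of three biological replicates.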

CAL-27 = assay: Antiproliferative activity against human CAL-27 cells after 10 days; settings: CAL-27, 240 h; in short: as §1
NALM-6 = assay: Antiproliferative activity against human NALM-6 cells after 10 days; settings: NALM-6, 240 h
In short: (§2)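 Broad cancer cell line panel (Eurofins Oncopanel, about 240 lines; mycoplasma negative, STR verified) grown in 2D culture and exposed to compound in a 10-day proliferation assay. The top concentration was 10 μM for the SMYD2 inhibitor series and 25 μM for the SMYD3 inhibitor. The proliferative IC50 is taken from concentration-response data, each value the mean of three biological replicates.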

SW 954 = assay: Antiproliferative activity against human SW 954 cells after 10 days; settings: SW 954, 240 h
HEC-1-A = assay: Antiproliferative activity against human HEC-1-A cells after 10 days; settings: 240 h
In short: (§3)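 10-day 2D proliferation screen of a broad cancer cell panel (about 240 lines, Eurofins Oncopanel). All lines were mycoplasma negative and STR verified. Compounds were dosed up to a top concentration of 10 μM or 25 μM, depending on the inhibitor. Anti-proliferative IC50 values are the average of three biological replicates.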

ACHN = assay: Antiproliferative activity against human ACHN cells after 10 days; settings: 240 h; in short: as §1
SW480 = assay: Antiproliferative activity against human SW480 cells after 10 days; settings: SW480, 240 h
Hs-578T = assay: Antiproliferative activity against human Hs 578T cells after 10 days; settings: 240 h; in short: as §3
A-427 = assay: Antiproliferative activity against human A-427 cells after 10 days; settings: A-427, 240 h; in short: as §1
DMS-53 = assay: Antiproliferative activity against human DMS-53 cells after 10 days; settings: DMS-53, 240 h; in short: as §3
WiDr = assay: Antiproliferative activity against human WiDr cells after 10 days; settings: 240 h
SHP77 = assay: Antiproliferative activity against human SHP77 cells after 10 days; settings: SHP77, 240 h
C-33-A = assay: Antiproliferative activity against human C-33-A cells after 10 days; settings: 240 h; in short: as §1
BPH-1 = assay: Antiproliferative activity against human BPH-1 cells after 10 days; settings: BPH-1, 240 h; in short: as §1
BT-20 = assay: Antiproliferative activity against human BT-20 cells after 10 days; settings: BT-20, 240 h; in short: as §1
CFPAC-1 = assay: Antiproliferative activity against human CFPAC-1 cells after 10 days; settings: CFPAC-1, 240 h; in short: as §1
ASPC1 = assay: Antiproliferative activity against human ASPC1 cells after 10 days; settings: ASPC1, 240 h; in short: as §1
MDA-MB-453 = assay: Antiproliferative activity against human MDA-MB-453 cells after 10 days; settings: MDA-MB-453, 240 h
In short: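 Cell lines run in the Eurofins Oncopanel broad cancer panel, all mycoplasma-negative and STR-verified. Cells were exposed to a compound concentration series in a 10-day proliferation assay, and an anti-proliferative IC50 was derived. Values are the mean of three biological replicates.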

NCI-H661 = assay: Antiproliferative activity against human NCI-H661 cells after 10 days; settings: NCI-H661, 240 h; in short: as §2
CHP-212 = assay: Antiproliferative activity against human CHP-212 cells after 10 days; settings: CHP-212, 240 h; in short: as §1
HMCB cell line = assay: Antiproliferative activity against human HMCB cells after 10 days; settings: 240 h; in short: as §3
SJRH30 = assay: Antiproliferative activity against human SJRH30 cells after 10 days; settings: SJRH30, 240 h
BV-173 = assay: Antiproliferative activity against human BV-173 cells after 10 days; settings: BV-173, 240 h; in short: as §1
EB-3 = assay: Antiproliferative activity against human EB-3 cells after 10 days; settings: EB-3, 240 h; in short: as §3
OVCAR-3 = assay: Antiproliferative activity against human OVCAR-3 cells after 10 days; settings: OVCAR-3, 240 h; in short: as §2
RL95-2 = assay: Antiproliferative activity against human RL95-2 cells after 10 days; settings: RL95-2, 240 h
[1] = Antiproliferative activity against human SKO-007 cells after 10 days; settings: SKO-007, 240 h
[2] = Antiproliferative activity against human CML-T1 cells after 10 days; settings: CML-T1, 240 h; in short: as §1
D283 Med = assay: Antiproliferative activity against human D283 Med cells after 10 days; settings: 240 h; in short: as §3
SR = assay: Antiproliferative activity against human SR cells after 10 days; settings: 240 h
Detroit 562 = assay: Antiproliferative activity against human Detroit 562 cells after 10 days; settings: Detroit 562, 240 h
HLE = assay: Antiproliferative activity against human HLE cells after 10 days; settings: 240 h
CCRF-CEM = assay: Antiproliferative activity against human CCRF-CEM cells after 10 days; settings: 240 h
H4 = assay: Antiproliferative activity against human H4 cells after 10 days; settings: H4, 240 h
MDA-MB-468 = assay: Antiproliferative activity against human MDA-MB-468 cells after 10 days; settings: MDA-MB-468, 240 h
C32 = assay: Antiproliferative activity against human C32 cells after 10 days; settings: C32, 240 h
SK-N-AS = assay: Antiproliferative activity against human SK-N-AS cells after 10 days; settings: 240 h
NCI-H460 = assay: Antiproliferative activity against human NCI-H460 cells after 10 days; settings: NCI-H460, 240 h
MX1 = assay: Antiproliferative activity against human MX1 cells after 10 days; settings: MX1, 240 h
COLO-829 = assay: Antiproliferative activity against human COLO-829 cells after 10 days; settings: COLO-829, 240 h
SK-MEL-28 = assay: Antiproliferative activity against human SK-MEL-28 cells after 10 days; settings: SK-MEL-28, 240 h
DBTRG-05MG = assay: Antiproliferative activity against human DBTRG-05MG cells after 10 days; settings: 240 h
C-4-II = assay: Antiproliferative activity against human C-4-II cells after 10 days; settings: 240 h

Which IC50 (SNU-423) does the source give for `Cc1cn(CCN2CCN(c3ccccc3-c3cc(C#N)cc(C(=O)NCCCN4CCCC4)c3)CC2)c2ccccc12` here?
Its IC50 is 1.11 µM.

And the IC50 (A 172)?
The IC50 was 1.96 µM.

And the IC50 (CAL-27)?
The IC50 was 2.52 µM.

What about the IC50 (NALM-6) of the same molecule?
The IC50 was 1.14 µM.

And the IC50 (SW 954)?
Its IC50 is 4.07 µM.

What about the IC50 (HEC-1-A) of the same molecule?
The IC50 was 1.05 µM.

What about the IC50 (ACHN) of the same molecule?
Its IC50 is 3.21 µM.

What about the IC50 (SW480) of the same molecule?
Its IC50 is 2.15 µM.

What about the IC50 (Hs-578T) of the same molecule?
The IC50 was 6.14 µM.

And the IC50 (A-427)?
Its IC50 is 1.34 µM.

And the IC50 (DMS-53)?
Its IC50 is 3.17 µM.

What about the IC50 (WiDr) of the same molecule?
The IC50 was 0.838 µM.

What about the IC50 (SHP77) of the same molecule?
Its IC50 is 1.65 µM.

And the IC50 (C-33-A)?
The IC50 was 3.23 µM.

What about the IC50 (BPH-1) of the same molecule?
The IC50 was 3.49 µM.

And the IC50 (BT-20)?
The IC50 was 3.35 µM.

And the IC50 (CFPAC-1)?
Its IC50 is 1.48 µM.

What about the IC50 (ASPC1) of the same molecule?
The IC50 was 3.01 µM.

What about the IC50 (MDA-MB-453) of the same molecule?
Its IC50 is 1.5 µM.

What about the IC50 (NCI-H661) of the same molecule?
Its IC50 is 3.39 µM.

What about the IC50 (CHP-212) of the same molecule?
Its IC50 is 2.1 µM.

What about the IC50 (HMCB cell line) of the same molecule?
Its IC50 is 2.86 µM.

And the IC50 (SJRH30)?
Its IC50 is 1.23 µM.

What about the IC50 (BV-173) of the same molecule?
Its IC50 is 1.33 µM.

What about the IC50 (EB-3) of the same molecule?
The IC50 was 0.329 µM.

And the IC50 (OVCAR-3)?
Its IC50 is 3.95 µM.

And the IC50 (RL95-2)?
Its IC50 is 1.29 µM.

And the IC50 [1]?
Its IC50 is 0.855 µM.

And the IC50 [2]?
The IC50 was 1.1 µM.

And the IC50 (D283 Med)?
The IC50 was 2.51 µM.

Which IC50 (SNU-423) does the source give for `O=C(NC1CN(Cc2cnn(Cc3ccccc3)c2)C1)c1cn(C2CC2)nn1` here?
Its IC50 is > 10 µM.

And the IC50 (SR)?
The IC50 was > 10 µM.

And the IC50 (A 172)?
Its IC50 is > 10 µM.

What about the IC50 (CAL-27) of the same molecule?
Its IC50 is > 10 µM.

What about the IC50 (Detroit 562) of the same molecule?
Its IC50 is > 10 µM.

And the IC50 (NALM-6)?
The IC50 was > 10 µM.

And the IC50 (SW 954)?
The IC50 was > 10 µM.

And the IC50 (HLE)?
Its IC50 is > 10 µM.

And the IC50 (HEC-1-A)?
Its IC50 is > 10 µM.

What about the IC50 (ACHN) of the same molecule?
The IC50 was > 10 µM.

And the IC50 (SW480)?
The IC50 was > 10 µM.

And the IC50 (Hs-578T)?
The IC50 was > 10 µM.

And the IC50 (A-427)?
Its IC50 is > 10 µM.

What about the IC50 (DMS-53) of the same molecule?
Its IC50 is > 10 µM.

And the IC50 (WiDr)?
Its IC50 is > 10 µM.

What about the IC50 (CCRF-CEM) of the same molecule?
Its IC50 is > 10 µM.

What about the IC50 (SHP77) of the same molecule?
Its IC50 is > 10 µM.

And the IC50 (C-33-A)?
The IC50 was > 10 µM.

What about the IC50 (BPH-1) of the same molecule?
Its IC50 is > 10 µM.

And the IC50 (BT-20)?
Its IC50 is > 10 µM.

And the IC50 (CFPAC-1)?
Its IC50 is > 10 µM.

And the IC50 (ASPC1)?
Its IC50 is > 10 µM.

And the IC50 (H4)?
Its IC50 is > 10 µM.

What about the IC50 (MDA-MB-453) of the same molecule?
Its IC50 is > 10 µM.

And the IC50 (MDA-MB-468)?
The IC50 was > 10 µM.

And the IC50 (NCI-H661)?
Its IC50 is > 10 µM.

And the IC50 (C32)?
Its IC50 is > 10 µM.

And the IC50 (CHP-212)?
The IC50 was > 10 µM.

And the IC50 (SK-N-AS)?
Its IC50 is > 10 µM.

And the IC50 (NCI-H460)?
The IC50 was > 10 µM.

And the IC50 (HMCB cell line)?
The IC50 was > 10 µM.

And the IC50 (MX1)?
The IC50 was > 10 µM.

What about the IC50 (COLO-829) of the same molecule?
Its IC50 is 5.73 µM.

And the IC50 (SJRH30)?
The IC50 was > 10 µM.

And the IC50 (BV-173)?
Its IC50 is > 10 µM.

And the IC50 (EB-3)?
The IC50 was > 10 µM.

And the IC50 (SK-MEL-28)?
Its IC50 is > 10 µM.

What about the IC50 (OVCAR-3) of the same molecule?
Its IC50 is > 10 µM.

What about the IC50 (RL95-2) of the same molecule?
The IC50 was > 10 µM.

And the IC50 [1]?
The IC50 was 0.168 µM.

And the IC50 (DBTRG-05MG)?
Its IC50 is > 10 µM.

And the IC50 [2]?
Its IC50 is > 10 µM.

What about the IC50 (C-4-II) of the same molecule?
Its IC50 is > 10 µM.

What about the IC50 (D283 Med) of the same molecule?
Its IC50 is > 10 µM.
